Assay [1] addresses T1, Sterol O-acyltransferase 1 (Rattus norvegicus) (UniProt O70536).
T1 sequence (whole entry): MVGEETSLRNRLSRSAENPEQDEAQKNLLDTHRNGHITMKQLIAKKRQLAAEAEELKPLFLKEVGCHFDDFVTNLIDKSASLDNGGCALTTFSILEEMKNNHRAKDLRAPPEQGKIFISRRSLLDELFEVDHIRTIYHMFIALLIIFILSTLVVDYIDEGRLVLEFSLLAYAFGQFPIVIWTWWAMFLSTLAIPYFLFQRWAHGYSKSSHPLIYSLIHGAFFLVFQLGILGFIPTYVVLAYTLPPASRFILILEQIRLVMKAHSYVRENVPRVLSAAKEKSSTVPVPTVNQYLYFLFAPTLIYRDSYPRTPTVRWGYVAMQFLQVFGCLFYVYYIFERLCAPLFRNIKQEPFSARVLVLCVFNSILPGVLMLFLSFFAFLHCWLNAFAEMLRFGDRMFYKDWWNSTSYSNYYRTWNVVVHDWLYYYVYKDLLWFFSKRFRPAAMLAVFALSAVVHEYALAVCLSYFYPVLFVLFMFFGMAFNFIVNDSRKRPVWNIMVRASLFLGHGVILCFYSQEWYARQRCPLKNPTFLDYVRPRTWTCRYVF
Briefly: Inhibition of Fu5AH Acyl coenzyme A:cholesterol acyltransferase at the concentration of 10 ug/mL.

Assay [2] has as its target T2, Sterol O-acyltransferase 1 (Rattus norvegicus, UniProt O70536).
T2 sequence (O70536 whole entry): T1 sequence (whole entry)
Put plainly: In vitro inhibition of Fu5AH acyl coenzyme A:cholesterol acyltransferase.

Assay [3] is filed under the species Rattus norvegicus. Briefly: (§1) The compound was tested for % control of serum cholesterol in cholesterol. Format: functional. An outline of the steps:
(§2)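 Male Sprague-Dawley rats (100–110 g), groups of 10, fed synthetic diet with 1% cholesterol; compound mixed into diet to give the stated daily dose (mg/kg) for 7 days. Serum from jugular bleed under anesthesia; VLDL+LDL separated from HDL by PEG-8000 precipitation in glycine buffer pH 9; values expressed as % of cholesterol-fed control; one-way design, LSD comparison.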

The species entered for assay [4] is Rattus norvegicus. Described as §1. Format: functional. An outline of the steps:
as §2
This is another data set of the same source.

Assay [5] is filed under the species Rattus norvegicus. Described as §1. Format: functional. The gist of the method:
as §2
The source holds these as a separate data set.

For assay [6], the species on record is Rattus norvegicus. Put plainly: (§3) Percent control of serum cholesterol in cholesterol. Format: functional. Set-up: concentration or dose not given beside the values. An outline of the steps: as §2
Assay [7] is filed under the species Rattus norvegicus. The assay is described as §3. Format: functional. Set-up: concentration or dose not given beside the values. An outline of the steps:
as §2
The source holds these as a separate data set.

Assay [8] is filed under the species Rattus norvegicus. The description is as §3. It counts as functional. Also on record: concentration or dose not given beside the values. An outline of the steps:
as §2
The source holds these as a separate data set.

The target in assay [9] is T1, Sterol O-acyltransferase 1 (Rattus norvegicus). Put plainly: (§4) Serum lipoprotein cholesterol in Cholesterol-fed rats Treated with ACAT inhibitor, after one week. It counts as functional. The gist of the method:
(§5)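 Rats fed 1% cholesterol diet for one week, then for a second week the same diet with inhibitor in feed at 20 mg/kg/day, or the synthetic diet without cholesterol. 5 rats per group. Serum HDL, VLDL/LDL (PEG-8000 precipitation, glycine pH 9) and total cholesterol measured at day 7 and […].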

Assay [10] shares this target. Put plainly: (§6) Serum lipoprotein cholesterol diet containing ACAT inhibitor, after one week. Format: functional. The gist of the method: as §5
For assay [11], the species on record is Rattus norvegicus. Put plainly: (§7) Serum lipoprotein cholesterol fed rats dieted or both weeks, after one week. It counts as functional, organism-based. The gist of the method: as §5
Assay [12] deals with T1, Sterol O-acyltransferase 1 (Rattus norvegicus). The assay is described as §4. Format: functional. The gist of the method: as §5
The source holds these as a separate data set.

The species named for assay [13] is Rattus norvegicus. Put plainly: Serum lipoprotein cholesterol fed rats dieted for both weeks, after one week. It counts as functional, organism-based. The gist of the method: as §5
The target of assay [14] is T1, Sterol O-acyltransferase 1 (Rattus norvegicus). Described as §6. It counts as functional. The gist of the method: as §5
This is another data set of the same source.

Assay [15] has the same target. Put plainly: (§8) Serum lipoprotein cholesterol in Cholesterol-fed rats Treated with ACAT inhibitor, after two weeks. Format: functional. The gist of the method: as §5
For assay [16], the species on record is Rattus norvegicus. Put plainly: (§9) Serum lipoprotein cholesterol fed rats dieted or both weeks, after two weeks. It counts as functional, organism-based. An outline of the steps: as §5
For assay [17], the target named is T1, Sterol O-acyltransferase 1 (Rattus norvegicus). The description is as §8. It counts as functional. The gist of the method:
as §5
This is another data set of the same source.

Assay [18] shares this target. Put plainly: (§10) Serum lipoprotein cholesterol diet containing ACAT inhibitor, after two weeks. It counts as functional. An outline of the steps:
as §5

The species named for assay [19] is Rattus norvegicus. The description is as §9. Format: functional, organism-based. An outline of the steps:
as §5
This is another data set of the same source.

The target in assay [20] is T1, Sterol O-acyltransferase 1 (Rattus norvegicus). The assay is described as §8. Format: functional. An outline of the steps: as §5
The source holds these as a separate data set.

Assay [21] is filed under the species Rattus norvegicus. Put plainly: Serum lipoprotein cholesterol fed rats dieted for both weeks, after two weeks. It counts as functional, organism-based. An outline of the steps: as §5
Assay [22] addresses T1, Sterol O-acyltransferase 1 (Rattus norvegicus). The assay is described as §10. Format: functional. The gist of the method:
as §5
This is another data set of the same source.

For assay [23] the target is unchanged. Put plainly: The compound was tested for Serum Lipoprotein cholesterol- (HDL) (mg/dL) concentrations in Cholesterol-fed rats Treated with ACAT inhibitor. It counts as functional. The gist of the method: as §5
The target is the same in assay [24]. Briefly: The compound was tested for Serum Lipoprotein cholesterol- (VLDL+LDL) (mg/dL) concentrations in Cholesterol-fed rats Treated with ACAT inhibitor. It counts as functional. An outline of the steps:
as §5

Assay [25] shares this target. Briefly: The compound was tested for Serum Lipoprotein cholesterol- (total) (mg/dL) concentrations in Cholesterol-fed rats Treated with ACAT inhibitor. It counts as functional. An outline of the steps: as §5
For assay [26], the system named is Rattus norvegicus. Put plainly: The compound was tested for % absorption of cholesterol in Cholesterol-Fed rats dosed at 20 mg/kg of body weight per day. Also on record: dose 20 mg/kg. It counts as functional, organism-based. The gist of the method:
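Zilversmit dual-isotope plasma ratio method in rats fed cholesterol diet ± compound in feed at 20 mg/kg/day. After one week, [3H]cholesterol given iv and [14C]cholesterol by oral gavage. Blood sampled on days 4, 7 and 9 after label; % oral cholesterol absorbed averaged over the 3 days per rat; one-way design.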

Assay [27] deals with T1, Sterol O-acyltransferase 1 (Rattus norvegicus). The assay is described as §4. It counts as functional. The gist of the method: as §5
This is another data set of the same source.

For assay [28] the target is unchanged. The description is as §6. It counts as functional. An outline of the steps:
as §5
The source holds these as a separate data set.

For assay [29], the species on record is Rattus norvegicus. Described as §7. Format: functional, organism-based. An outline of the steps: as §5
The source holds these as a separate data set.

For assay [30], the species on record is Rattus norvegicus. Described as §1. It counts as functional. The gist of the method: as §2
The source holds these as a separate data set.

Assay [31] is filed under the species Rattus norvegicus. The assay is described as §1. It counts as functional. The gist of the method:
as §2
The source holds these as a separate data set.

The species named for assay [32] is Rattus norvegicus. The description is as §1. It counts as functional. An outline of the steps:
as §2
The source holds these as a separate data set.

Assay [33] is filed under the species Rattus norvegicus. Described as §1. Format: functional. The gist of the method: as §2
This is another data set of the same source.

For assay [34], the species on record is Rattus norvegicus. The description is as §1. Format: functional. An outline of the steps: as §2
This is another data set of the same source.

The inhibition is the percentage by which the read-out fell short of the control. What is called IC50 is the concentration needed to halve the response being measured. In assay [1], `O=C(Cn1c2c(c(=O)n3nc(-c4ccc(Cl)cc4)cc13)CN(C1CCCCC1)C2=O)c1ccccc1` had an inhibition of 85%. The same compound gave an IC50 in [2] of 2.99 µM. The Control in the assay filed under Rattus norvegicus [3] was found to be 141%; in the assay filed under Rattus norvegicus [4], 84%; in the assay filed under Rattus norvegicus [5] it was 32%; in the assay filed under Rattus norvegicus [6], 134%; in the assay listed under Rattus norvegicus [7], 85%; in the assay filed under Rattus norvegicus [8], 40%. For the same compound, the values for the Control in the assay listed under Rattus norvegicus [30], in the assay filed under Rattus norvegicus [31] and in the assay listed under Rattus norvegicus [32] were 130%, 81% and 37%, respectively. The Serum lipoprotein cholesterol in assay [9] was determined as 130; in assay [10] it was 119; in the assay listed under Rattus norvegicus [11], 77.8; in assay [12], 182; in the assay listed under Rattus norvegicus [13], 146; in assay [14] it was 184. The Serum lipoprotein cholesterol is 50.3 in assay [15]; 52.2 in the assay filed under Rattus norvegicus [16]; 56.1 in [17]; 32.6 in [18]; 91.9 in the assay listed under Rattus norvegicus [19]; 106 in [20]. In addition, the Serum lipoprotein cholesterol in the assay listed under Rattus norvegicus [21] was found to be 144; in assay [22] it was 108; in assay [23], 76.4; in assay [24] it was 41.8; in assay [25] it was 118; in [27], 52.9. Moreover, the Serum lipoprotein cholesterol in assay [28] was 65.8; in the assay listed under Rattus norvegicus [29] it was 68.8. The Absorption in the assay with Rattus norvegicus [26] came to 27%.

In turn, `C=CCCCCn1c2c(c(=O)n3nc(-c4ccccc4)cc13)CN(C1CCCCC1)C2=O` had an inhibition in assay [1] of 93%. The same compound gave an IC50 in assay [2] of 10.2 µM. Moreover, the Control in the assay filed under Rattus norvegicus [32] was 79%; in the assay filed under Rattus norvegicus [33], 114%; in the assay listed under Rattus norvegicus [34] it was 95%.

For `CC1CCCC(N2Cc3c(n(CC(=O)c4ccccc4)c4cc(-c5ccccc5)nn4c3=O)C2=O)C1C` (stereo not drawn), the inhibition in assay [1] is 79%. This compound had an IC50 in assay [2] of 6.67 µM. Also, the Control is given as 109% in the assay listed under Rattus norvegicus [3]; 83% in the assay listed under Rattus norvegicus [4]; 62% in the assay filed under Rattus norvegicus [5]; 122% in the assay listed under Rattus norvegicus [6]; 89% in the assay filed under Rattus norvegicus [7]; 59% in the assay filed under Rattus norvegicus [8]. In addition, the Control is 105% in the assay filed under Rattus norvegicus [30], 86% in the assay filed under Rattus norvegicus [31] and 70% in the assay listed under Rattus norvegicus [32].

For the origin of these results see ChEMBL document CHEMBL1125881, “Synthesis and hypocholesterolemic activity of 6,7-dihydro-4H-pyrazolo[1,5-a]pyrrolo[3,4-d]pyrimidine-5,8-diones, novel inhibitors of acylCoA:cholesterol O-acyltransferase” (J Med Chem, 1991).
